Most compounds without a hit are left out; they make up all but 4.8% or so of the library.
XBP1 UPR activ = adaptive UPR (XBP1) activation. CHO-XBP1 luciferase reporter, IRE1-XBP1 UPR activation, luminescence; percent of tunicamycin response, DMSO as zero. AID 463104. activation, % at 20 µM. 330,000 tested, 0.33% active;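 active = versus positive control, 20 µM dose yields 30% or more activation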;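 also: 100% = tunicamycin at 10 µg/mL and 0% = DMSO only wells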
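Material: CHO-XBP1 cells stably carrying IRE1-XBP1-driven luciferase reporter | Medium: F12 with 10% serum | Compound dosing: 20 µM single concentration, DMSO 1% | Incubation: Overnight seeding at 37 °C, 6 h compound treatment at 37 °C | Detection: Steady-Glo luminescence read | Read-out basis: % activation of reporter signal versus tunicamycin and DMSO controls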
CHOP UPR activ = apoptotic UPR (CHOP) activation. CHO-CHOP luciferase reporter, luminescence; percent of tunicamycin response over DMSO baseline. activation, % at 10 µM. 330,000 tested, 0.34% active. AID 449763;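 active = at 10 µM dose, activation of 40% or more, normalized to positive control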;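 also: 100% = tunicamycin at 10 µg/mL and 0% = DMSO alone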
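Test system: CHO-CHOP cells, stable luciferase reporter of PERK-eIF2a-CHOP signalling | Quantity: 500 CHO-CHOP cells per well | Buffer or medium: F12 plus 10% serum | Compound dosing: 10 µM single point, 0.5% DMSO | Schedule: 6 h compound treatment, 37 °C | Signal: Luciferase luminescence | Control set: Tunicamycin high control, DMSO low control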
Beta cell apopt = blocks beta cell apoptosis; INS-1E cytokine-induced death, ATP luminescence, 48 h; percent of positive-control rescue, neutral wells zero; 300,000 tested, 0.8% active; AID 435005; protection from apoptosis, % (test concentration not listed);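 active = Every replicate reaches about 75%, or at least half do and their mean reaches it too, limit read from the data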;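 also: 0% = cytokine-treated negative control wells and 100% = positive control rescue; higher means more ATP so stronger rescue from cytokine killing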
SKKanGAS inh = blocks kanamycin growth of S. pyogenes SKKanGAS strain. BacTiter-Glo, 6 h. inhibition, % at 7.5 µM. AID 1662. 300,000 tested, 1.3% active;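 active = mean replicate score, as percent of positive control median, at least 50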;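 also: strain carries kanamycin resistance gene driven by streptokinase promoter and grows in 40 µg/ml kanamycin; loss of luminescence reflects streptokinase promoter inhibition or plain growth inhibition; 0% = median of DMSO wells and 100% = positive control at its reference dose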
Mdm2-MdmX inh = inhibitors of human Mdm2/MdmX interaction; 330,000 tested, 3% active; O15151+Q00987; inhibition, % at 8 µM; SaOS-2 split-luciferase Mdm2/MdmX complementation, luminescence; AID 485346;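 active = inhibition of at least 50% at 8 µM in the primary screen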
Target sequence (O15151 whole entry, looked up): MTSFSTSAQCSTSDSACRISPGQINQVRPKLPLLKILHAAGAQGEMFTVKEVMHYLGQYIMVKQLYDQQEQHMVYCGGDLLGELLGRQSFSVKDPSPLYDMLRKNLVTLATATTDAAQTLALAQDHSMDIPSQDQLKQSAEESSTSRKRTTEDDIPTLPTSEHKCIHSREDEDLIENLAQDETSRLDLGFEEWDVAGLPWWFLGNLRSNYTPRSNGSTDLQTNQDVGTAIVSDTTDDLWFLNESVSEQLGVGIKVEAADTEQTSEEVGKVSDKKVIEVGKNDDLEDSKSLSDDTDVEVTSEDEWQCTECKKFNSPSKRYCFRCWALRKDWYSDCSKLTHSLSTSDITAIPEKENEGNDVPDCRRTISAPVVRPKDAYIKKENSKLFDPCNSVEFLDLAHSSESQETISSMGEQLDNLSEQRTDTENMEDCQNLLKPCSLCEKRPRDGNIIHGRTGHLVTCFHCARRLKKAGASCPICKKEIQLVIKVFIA
Target sequence (Q00987 whole entry, looked up): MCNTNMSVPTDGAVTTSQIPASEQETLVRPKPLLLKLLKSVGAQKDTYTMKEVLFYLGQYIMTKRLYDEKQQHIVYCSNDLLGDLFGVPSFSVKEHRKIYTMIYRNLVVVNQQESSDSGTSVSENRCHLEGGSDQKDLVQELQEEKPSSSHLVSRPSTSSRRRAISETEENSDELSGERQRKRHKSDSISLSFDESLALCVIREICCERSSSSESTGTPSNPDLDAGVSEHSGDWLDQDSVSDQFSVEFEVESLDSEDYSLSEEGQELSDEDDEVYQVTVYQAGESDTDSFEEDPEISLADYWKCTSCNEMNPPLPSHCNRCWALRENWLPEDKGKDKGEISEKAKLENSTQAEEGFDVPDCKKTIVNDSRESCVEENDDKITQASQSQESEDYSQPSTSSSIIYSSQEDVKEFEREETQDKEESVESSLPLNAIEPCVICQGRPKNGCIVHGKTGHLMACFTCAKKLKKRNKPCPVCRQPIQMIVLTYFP
CSC inhib = cancer stem cell inhibition; cancer stem cell-like cells viability, luminescence; inhibition, % at 7.5 µM; 300,000 tested, 1.1% active; in the data active = inhibition above about 75%; tested in HMLE shEcad cells
Mdm2 MdmX conf = confirmation of human Mdm2/MdmX interaction inhibitors; Mdm2-MdmX binding, luminescent assay; inhibition, % at 8 µM; shares compounds with Mdm2-MdmX inh; 10,000 tested, 55% active; AID 489028; in the data active = inhibition above about 40%
Full FLuc ctr = counter-screen for Mdm2/MdmX inhibitors: full-length luciferase; shares compounds with Mdm2-MdmX inh; SaOS-2 full-length luciferase counterscreen, luminescence; inhibition, % at 8 µM; 6,200 tested, 77% active; AID 504607;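 active = mean inhibition at 8 µM reaching about 37%, which flags the compound as non-specific, limit read from the data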;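 also: p53-null SaOS-2 cells with luciferase driven by a doxycycline-inducible promoter; compound on cells about two nights before reading with doxycycline added after day one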
* marks the source's active call; other numbers are inactive results.

What do the screens show for `COc1ccc(-c2nc(CN3CCC(C(=O)NC4CCN(Cc5ccccc5)CC4)CC3)c(C)o2)cc1OC`?
XBP1 UPR activ: -1.9; CHOP UPR activ: 4.4; Beta cell apopt: 10.0; SKKanGAS inh: -2.0; Mdm2-MdmX inh: 80.3*; CSC inhib: -11.6; Mdm2 MdmX conf: 49.4*; Full FLuc ctr: 54.6*

What do the screens show for `COc1cc(C(=O)NCCSc2ccc(Cl)cc2)cc(OC)c1OC`?
XBP1 UPR activ: -2.5; CHOP UPR activ: -0.8; Beta cell apopt: -5.8; SKKanGAS inh: -4.9; Mdm2-MdmX inh: -5.8; CSC inhib: -4.7

What do the screens show for `CCOC(=O)c1sc(Nc2nc3c(F)cccc3s2)cc1C`?
XBP1 UPR activ: 4.0; CHOP UPR activ: 5.1; Beta cell apopt: 1.7; SKKanGAS inh: -1.9; Mdm2-MdmX inh: -44.1; CSC inhib: -8.0

How did CCOC(=O)c1c(NC(=O)c2ccc(S(=O)(=O)N3CCOCC3)cc2)sc2c1CC(C)(C)NC2(C)C do in these assays?
XBP1 UPR activ: -4.2; CHOP UPR activ: 4.6; Beta cell apopt: -1.1; SKKanGAS inh: -0.5; Mdm2-MdmX inh: 55.4*; CSC inhib: 12.0; Mdm2 MdmX conf: 34.4

How did CC(C)Cn1cnc2c1c(=O)[nH]c(=O)n2Cc1ccccc1 do in these assays?
XBP1 UPR activ: -1.2; CHOP UPR activ: -0.3; SKKanGAS inh: 3.3; Mdm2-MdmX inh: 2.7

Results for C=CC[C@@H](CC(=O)N(CCO)Cc1ccccc1)C(=O)N[C@@H](COC(=O)[C@@H](CC=C)Cc1ccc(F)cc1)Cc1ccccc1 ?
XBP1 UPR activ: -2.8; CHOP UPR activ: 7.5; Beta cell apopt: 12.7; Mdm2-MdmX inh: 62.7*; Mdm2 MdmX conf: 12.2

Results for Cc1c(C(=O)Nc2ccc(F)cc2)oc2ccc(S(=O)(=O)N3CC(C)CC(C)C3)cc12 (stereo unspecified) ?
XBP1 UPR activ: -4.8; CHOP UPR activ: 0.8; Beta cell apopt: 52.6; SKKanGAS inh: 14.7; Mdm2-MdmX inh: 64.2*; CSC inhib: 23.1; Mdm2 MdmX conf: 39.2; Full FLuc ctr: 68.6*

How did N=c1c(-c2nc3ccccc3[nH]2)cc(C(=O)c2cccs2)nn1-c1ccccc1 do in these assays?
XBP1 UPR activ: 4.1; CHOP UPR activ: 3.5; Beta cell apopt: -5.8; SKKanGAS inh: 51.1*; Mdm2-MdmX inh: 56.0*; CSC inhib: -13.5; Mdm2 MdmX conf: 39.7; Full FLuc ctr: 58.7*

What do the screens show for `COc1cc(/C=C(/C#N)c2nc3ccccc3[nH]2)ccc1Oc1ncccc1[N+](=O)[O-]`?
XBP1 UPR activ: 21.2; CHOP UPR activ: 11.3; Beta cell apopt: 10.6; SKKanGAS inh: 20.2; Mdm2-MdmX inh: 67.9*; CSC inhib: 9.4; Mdm2 MdmX conf: 26.1

Results for CCCCn1c(=N)n(CCOc2ccc(C)cc2)c2ccccc21 ?
XBP1 UPR activ: -0.6; CHOP UPR activ: -1.3; Beta cell apopt: 24.8; SKKanGAS inh: 2.6; Mdm2-MdmX inh: 63.4*; CSC inhib: 12.2; Mdm2 MdmX conf: 37.6; Full FLuc ctr: 62.6*

What do the screens show for `Cn1c(=O)n(CCc2ccccc2)c(=O)c2c1nc1n2CCCN1CCc1ccccc1`?
XBP1 UPR activ: -5.0; CHOP UPR activ: 5.5; Beta cell apopt: 10.3; SKKanGAS inh: 25.6; Mdm2-MdmX inh: 64.7*; CSC inhib: 40.6; Mdm2 MdmX conf: -3.8

How did COc1ccc(CN2C(=O)c3ccccc3C(/C=N/OCc3ccc(Cl)cc3)C2=O)cc1 (stereo unspecified) do in these assays?
XBP1 UPR activ: -1.9; CHOP UPR activ: 0.7; Beta cell apopt: -0.3; SKKanGAS inh: 97.0*; Mdm2-MdmX inh: 66.6*; Mdm2 MdmX conf: 14.2

What do the screens show for `COc1ccc(-c2cn(Cc3ccc4ccccc4c3)nn2)cc1`?
XBP1 UPR activ: 2.2; CHOP UPR activ: 1.4; Beta cell apopt: -8.3; SKKanGAS inh: -5.1; Mdm2-MdmX inh: -4.2; CSC inhib: -1.8

How did CCOc1cc(/C=N/NC(=O)N/N=C/c2ccc(O)c(OCC)c2)ccc1O do in these assays?
XBP1 UPR activ: 0.7; CHOP UPR activ: 2.0; Beta cell apopt: 42.3; SKKanGAS inh: -6.4; Mdm2-MdmX inh: 59.7*; CSC inhib: 58.9; Mdm2 MdmX conf: 48.5*; Full FLuc ctr: 80.6*

Results for Clc1ccc(CSc2nnc(-c3ccncc3)s2)cc1 ?
XBP1 UPR activ: 4.6; CHOP UPR activ: -0.3; Beta cell apopt: -5.5; SKKanGAS inh: -3.4; Mdm2-MdmX inh: 15.6; CSC inhib: 2.7

What do the screens show for `O=C(NCCCl)Nc1ccccc1OCCOc1ccccc1NC(=O)NCCCl`?
XBP1 UPR activ: -4.6; CHOP UPR activ: -1.3; Beta cell apopt: 1.5; SKKanGAS inh: 3.8; Mdm2-MdmX inh: 23.4; CSC inhib: -1.7

Results for Nc1nc(/C=C/c2cccnc2)nc(-c2ccccc2O)n1 ?
XBP1 UPR activ: -1.1; CHOP UPR activ: -0.7; Beta cell apopt: 4.5; SKKanGAS inh: 6.0; Mdm2-MdmX inh: 75.8*; CSC inhib: 20.9; Mdm2 MdmX conf: 73.2*; Full FLuc ctr: 64.0*

What do the screens show for `O=C(c1cc(-c2ccncc2)nc2ccc(Cl)cc12)N1CCN(C(=O)C2CCCO2)CC1` (stereo unspecified)?
XBP1 UPR activ: 0.3; CHOP UPR activ: 0.9; Beta cell apopt: -6.0; SKKanGAS inh: 6.5; Mdm2-MdmX inh: 1.8; CSC inhib: -6.4

Results for O=C(c1ccco1)N1CCN(C(=O)C2CC(=O)N(c3ccc(Cl)cc3)C2)CC1 (stereo unspecified) ?
XBP1 UPR activ: 3.0; CHOP UPR activ: 0.1; Beta cell apopt: 0.8; SKKanGAS inh: -0.8; Mdm2-MdmX inh: 20.9; CSC inhib: -12.7

How did Cc1cc(NC(=O)COC(=O)c2c(Cl)cccc2Cl)no1 do in these assays?
XBP1 UPR activ: -0.5; CHOP UPR activ: 2.8; Beta cell apopt: -3.9; Mdm2-MdmX inh: 88.1*; Mdm2 MdmX conf: 58.6*; Full FLuc ctr: 53.8*

How did CCc1nnc(NC(=O)CCC(=O)NC2CCCC2)s1 do in these assays?
XBP1 UPR activ: -1.3; CHOP UPR activ: -2.2; Beta cell apopt: -7.8; SKKanGAS inh: 0.2; Mdm2-MdmX inh: 11.9; CSC inhib: -10.0

How did CN(C)CCCNc1ncnc2c1c(-c1ccccc1)cn2-c1ccccc1 do in these assays?
XBP1 UPR activ: 0.8; CHOP UPR activ: -0.3; Beta cell apopt: 2.2; SKKanGAS inh: -4.3; Mdm2-MdmX inh: 61.3*; CSC inhib: 14.7; Mdm2 MdmX conf: 42.4*; Full FLuc ctr: 89.3*

How did CC(=O)Nc1ccc(NC(=S)NC(=O)c2oc3ccccc3c2C)cc1 do in these assays?
XBP1 UPR activ: 1.4; CHOP UPR activ: 0.9; Beta cell apopt: -6.7; SKKanGAS inh: 14.4; Mdm2-MdmX inh: 62.4*; CSC inhib: 2.2; Mdm2 MdmX conf: -0.8
